Measurements taken from ChEMBL document CHEMBL1811797, “Evolution from a natural flavones nucleus to obtain 2-(4-Propoxyphenyl)quinoline derivatives as potent inhibitors of the S. aureus NorA efflux pump” (J Med Chem, 2011).
Converted amounts (≈) assume the structure as drawn. The source made the active and inactive calls. The calls are words filed in the database; no cut-off is given here.

Tests used:
Staphylococcus aureus [1] = assay: Antibacterial activity against Staphylococcus aureus 1199B norA++ and A116E GrlA mutation by M7-A7 CLSI microdilution method; format: functional
[2] = target: T1, Quinolone resistance protein NorA (Staphylococcus aureus) (UniProt P0A0J7); assay: Inhibition of wild-type norA expressing Staphylococcus aureus 1199 assessed as reduction in ciprofloxacin MIC
T1 sequence (whole entry): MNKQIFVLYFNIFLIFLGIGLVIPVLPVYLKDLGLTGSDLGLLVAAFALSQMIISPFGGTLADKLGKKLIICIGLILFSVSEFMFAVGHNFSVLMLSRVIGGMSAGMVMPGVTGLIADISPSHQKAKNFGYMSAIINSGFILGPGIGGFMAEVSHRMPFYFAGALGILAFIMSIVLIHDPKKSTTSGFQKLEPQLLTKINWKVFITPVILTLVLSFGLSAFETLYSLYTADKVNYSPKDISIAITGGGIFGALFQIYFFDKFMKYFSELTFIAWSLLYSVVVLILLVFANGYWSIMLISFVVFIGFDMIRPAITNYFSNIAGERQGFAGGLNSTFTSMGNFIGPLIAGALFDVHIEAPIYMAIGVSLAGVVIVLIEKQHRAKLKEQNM

[3] = target: T1, Quinolone resistance protein NorA (Staphylococcus aureus); assay: Inhibition of NorA in Staphylococcus aureus K2378 bearing norA++ efficient mutation assessed as reduction in ciprofloxacin MIC at 6.25 ug/mL
Staphylococcus aureus [4] = assay: Potentiation of ciprofloxacin-antibacterial activity against Staphylococcus aureus K1902 bearing norA-deficient mutation assessed as reduction in ciprofloxacin MIC at >25 ug/mL by M7-A7 CLSI microdilution method; format: functional
Staphylococcus aureus [5] = assay: Potentiation of ciprofloxacin-antibacterial activity against Staphylococcus aureus K1902 bearing norA-deficient mutation assessed as reduction in ciprofloxacin MIC at 0.78 ug/mL by M7-A7 CLSI microdilution method; format: functional
[6] = target: T1, Quinolone resistance protein NorA (Staphylococcus aureus); assay: Inhibition of NorA in Staphylococcus aureus 1199B norA++ and A116E GrlA mutation assessed as reduction in ciprofloxacin MIC at >=12.5 ug/mL
Staphylococcus aureus [7] = assay: Antibacterial activity against wild-type norA expressing Staphylococcus aureus 1199 by M7-A7 CLSI microdilution method; format: functional
[8] = target: T2, Quinolone resistance protein NorA (Staphylococcus aureus, UniProt P0A0J7); assay: Inhibition of NorA in Staphylococcus aureus 1199B assessed as inhibition of ethidium bromide efflux dose response curve based fluorometric assay
T2 sequence (P0A0J7 whole entry): T1 sequence (whole entry)
Method in brief: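 Fluorometric EtBr efflux (loss of EtBr) from S. aureus SA-1199B (norA-overexpressing); dose-response curves built to assess activity at concentrations below the 50 μM screening level; duplicate experiments, result expressed as mean total efflux over a 5 min time course; IC50 derived from the curves.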

Staphylococcus aureus [9] = assay: Potentiation of ciprofloxacin-antibacterial activity against wild-type Staphylococcus aureus ATCC 25923 assessed as reduction in ciprofloxacin MIC by M7-A7 CLSI microdilution method; format: functional, organism-based
Staphylococcus aureus [10] = assay: Antibacterial activity against Staphylococcus aureus K2378 bearing norA++ efficient mutation by M7-A7 CLSI microdilution method; format: functional
Staphylococcus aureus [11] = assay: Antibacterial activity against wild-type Staphylococcus aureus ATCC 25923 by M7-A7 CLSI microdilution method; format: functional
Staphylococcus aureus [12] = assay: Antibacterial activity against Staphylococcus aureus K1902 bearing norA-deficient mutation by M7-A7 CLSI microdilution method; format: functional
Staphylococcus aureus [13] = assay: Antibacterial activity against NorA-expressing Staphylococcus aureus 1199B by M7-A7 CLSI microdilution method; format: functional
[14] = target: T1, Quinolone resistance protein NorA (Staphylococcus aureus); assay: Inhibition of NorA in Staphylococcus aureus 1199B assessed as inhibition of ethidium bromide efflux at 50 uM by fluorimetry
Method in brief: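 Fluorometric measurement of EtBr loss from norA-overexpressing SA-1199B, with compounds screened at 50 μM. Performed in duplicate; value is mean total efflux over a 5 min time course, expressed as percent inhibition.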

[15] = target: T1, Quinolone resistance protein NorA (Staphylococcus aureus); assay: Inhibition of NorA in Staphylococcus aureus 1199B norA++ and A116E GrlA mutation assessed as reduction in ciprofloxacin MIC at >12.5 ug/mL
[16] = target: T1, Quinolone resistance protein NorA (Staphylococcus aureus); assay: Inhibition of NorA in Staphylococcus aureus K2378 bearing norA++ efficient mutation assessed as reduction in ciprofloxacin MIC at 3.13 ug/mL
[17] = target: T1, Quinolone resistance protein NorA (Staphylococcus aureus); details: 1199B, 25 ug/mL
[18] = target: T1, Quinolone resistance protein NorA (Staphylococcus aureus); assay: Inhibition of NorA in Staphylococcus aureus 1199B norA++ and A116E GrlA mutation assessed as reduction in ciprofloxacin MIC at 50 ug/mL
[19] = target: T1, Quinolone resistance protein NorA (Staphylococcus aureus); assay: Inhibition of NorA in Staphylococcus aureus K2378 bearing norA++ efficient mutation assessed as reduction in ciprofloxacin MIC at 1.56 ug/mL
[20] = target: T1, Quinolone resistance protein NorA (Staphylococcus aureus); assay: Inhibition of NorA in Staphylococcus aureus K2378 bearing norA++ efficient mutation assessed as reduction in ciprofloxacin MIC at 12.5 ug/mL
[21] = target: T1, Quinolone resistance protein NorA (Staphylococcus aureus); assay: Inhibition of NorA in Staphylococcus aureus 1199B norA++ and A116E GrlA mutation assessed as reduction in ciprofloxacin MIC at 100 ug/mL

SMILES: CCCOc1ccc(-c2cc(OCCN3CCCCC3)c3ccccc3n2)cc1
- MIC (Staphylococcus aureus [1]): 100 µg/mL (≈ 256 µM)
- inhibition [2]: inactive
- fold change (FC) [3]: 16
- fold change (FC) (Staphylococcus aureus [4]): 8
- fold change (FC) (Staphylococcus aureus [5]): 4
- fold change (FC) [6]: 16
- MIC (Staphylococcus aureus [7]): 100 µg/mL (≈ 256 µM)
- IC50 [8]: 7 µM
- Activity (Staphylococcus aureus [9]): inactive
- MIC (Staphylococcus aureus [10]): 50 µg/mL (≈ 128 µM)
- MIC (Staphylococcus aureus [11]): 100 µg/mL (≈ 256 µM)
- MIC (Staphylococcus aureus [12]): 50 µg/mL (≈ 128 µM)
- MIC (Staphylococcus aureus [13]): 256 µM (≈ 100 µg/mL)

SMILES: COc1ccc(-c2cc(=O)c3ccccc3n2C)cc1
- inhibition [14]: 0%

SMILES: Cn1c(-c2ccc(OCCN3CCOCC3)cc2)cc(=O)c2ccccc21
- inhibition [14]: 0%

SMILES: CCCOc1ccc(-c2cc(OCCN(CC)CC)c3ccccc3n2)cc1
- MIC (Staphylococcus aureus [1]): > 100 µg/mL
- fold change (FC) [15]: 8
- inhibition [2]: inactive
- fold change (FC) (Staphylococcus aureus [4]): 8
- fold change (FC) (Staphylococcus aureus [5]): 4
- MIC (Staphylococcus aureus [7]): > 100 µg/mL
- IC50 [8]: 7 µM
- Activity (Staphylococcus aureus [9]): inactive
- MIC (Staphylococcus aureus [10]): 50 µg/mL (≈ 132 µM)
- MIC (Staphylococcus aureus [11]): 100 µg/mL (≈ 264 µM)
- MIC (Staphylococcus aureus [12]): 50 µg/mL (≈ 132 µM)
- MIC (Staphylococcus aureus [13]): > 241 µM
- fold change (FC) [16]: 16

SMILES: CCCOc1ccc(-c2cc(=O)c3cc(OC)c(OC)cc3n2C)cc1
- inhibition [14]: 0%

SMILES: CCCOc1ccc(-c2cc(=O)c3ccccc3n2C)cc1
- inhibition [14]: 33.9%

SMILES: Fc1ccc([C@@H]2CCNC[C@H]2COc2ccc3c(c2)OCO3)cc1 [PAROXETINE]
- inhibition [17]: inactive
- MIC (Staphylococcus aureus [1]): > 100 µg/mL
- inhibition [2]: inactive
- inhibition [14]: 89.7%
- MIC (Staphylococcus aureus [7]): > 100 µg/mL
- IC50 [8]: 7 µM
- Activity (Staphylococcus aureus [9]): inactive
- MIC (Staphylococcus aureus [10]): 100 µg/mL (≈ 304 µM)
- MIC (Staphylococcus aureus [11]): > 100 µg/mL
- MIC (Staphylococcus aureus [12]): > 100 µg/mL
- MIC (Staphylococcus aureus [13]): > 303 µM

SMILES: Cn1c(-c2ccccc2)cc(=O)c2cc(O)c(O)cc21
- inhibition [14]: 0%

SMILES: Cn1c(-c2ccc(O)cc2)cc(=O)c2ccccc21
- inhibition [14]: 0%

SMILES: Cn1c(-c2ccc(O)cc2)cc(=O)c2cc(O)c(O)cc21
- inhibition [14]: 0%

SMILES: CCCOc1ccc(-c2cc(=O)c3ccccc3n2CCN2CCCCC2)cc1
- MIC (Staphylococcus aureus [1]): > 100 µg/mL
- inhibition [2]: inactive
- inhibition [18]: inactive
- MIC (Staphylococcus aureus [7]): > 100 µg/mL
- fold change (FC) [19]: 4
- Activity (Staphylococcus aureus [9]): inactive
- MIC (Staphylococcus aureus [10]): > 100 µg/mL
- MIC (Staphylococcus aureus [11]): > 100 µg/mL
- MIC (Staphylococcus aureus [12]): > 100 µg/mL
- MIC (Staphylococcus aureus [13]): > 256 µM

SMILES: COc1cc2c(=O)cc(-c3ccc(O)cc3)n(C)c2cc1OC
- inhibition [14]: 0%

SMILES: CCN(CC)CCOc1cc(-c2ccc(OCCN3CCCCC3)cc2)nc2ccccc12
- MIC (Staphylococcus aureus [1]): > 100 µg/mL
- inhibition [2]: inactive
- MIC (Staphylococcus aureus [7]): > 100 µg/mL
- Activity (Staphylococcus aureus [9]): inactive
- MIC (Staphylococcus aureus [10]): 100 µg/mL (≈ 223 µM)
- fold change (FC) [20]: 4
- inhibition [21]: inactive
- MIC (Staphylococcus aureus [11]): 100 µg/mL (≈ 223 µM)
- MIC (Staphylococcus aureus [12]): 100 µg/mL (≈ 223 µM)
- MIC (Staphylococcus aureus [13]): > 223 µM

SMILES: CCCOc1ccc(-c2cc(OC)c3ccccc3n2)cc1
- inhibition [14]: 63.7%

SMILES: COC(=O)[C@H]1[C@H]2C[C@@H]3c4[nH]c5cc(OC)ccc5c4CCN3C[C@H]2C[C@@H](OC(=O)c2cc(OC)c(OC)c(OC)c2)[C@@H]1OC [RESERPINE]
- MIC (Staphylococcus aureus [1]): > 100 µg/mL
- inhibition [2]: inactive
- MIC (Staphylococcus aureus [7]): > 100 µg/mL
- IC50 [8]: 7 µM
- Activity (Staphylococcus aureus [9]): inactive
- MIC (Staphylococcus aureus [10]): > 100 µg/mL
- MIC (Staphylococcus aureus [11]): > 100 µg/mL
- MIC (Staphylococcus aureus [12]): > 100 µg/mL
- MIC (Staphylococcus aureus [13]): > 164 µM

SMILES: CCCOc1ccc(-c2cc(O)c3ccccc3n2)cc1
- inhibition [14]: 0%
